Experimental data taken from ChEMBL document CHEMBL1148766, “Design, synthesis, and evaluation of orally active benzimidazoles and benzoxazoles as vascular endothelial growth factor-2 receptor tyrosine kinase inhibitors” (J Med Chem, 2007).

Assays:
[1] = molecular target: T1, Vascular endothelial growth factor receptor 2 (Homo sapiens, UniProt P35968); assay: Inhibition of KDR phosphorylation; type: functional
[2] = Oral bioavailability in Sprague-Dawley rat at 10 mg/kg, po; type: ADME, organism-based; details: in vivo
Summary of the method: (§1)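 Male Sprague-Dawley rats were dosed either into the femoral vein at 1 mg/kg in DMSO (n = 3) or by oral gavage at 10 mg/kg as an Ora-Plus suspension, pH 2.0-2.2 with methanesulfonic acid (n = 2). Serial jugular-vein blood was taken into heparinized tubes over 12-24 h. Parameters were derived by noncompartmental analysis.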

[3] = Half life in Sprague-Dawley rat at 1 mg/kg, iv or 10 mg/kg po; type: ADME, organism-based; details: in vivo; summary of the method: as §1
[4] = Clearance in Sprague-Dawley rat at 1 mg/kg, iv; type: ADME, organism-based; set-up: dose 1 mg/kg, route intravenous; details: in vivo
Summary of the method: (§2)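 Male Sprague-Dawley rats, n = 3, given 1 mg/kg as a DMSO solution into the femoral vein. Serial jugular-vein blood samples were taken into heparinized tubes over 12-24 h. Parameters were derived by noncompartmental analysis.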

[5] = Volume of distribution at steady state in Sprague-Dawley rat at 1 mg/kg, iv; type: ADME, organism-based; set-up: dose 1 mg/kg, route intravenous; details: in vivo, read-out: Vdss; summary of the method: as §2
[6] = molecular target: T1, Vascular endothelial growth factor receptor 2; assay: Selectivity for VEGF-stimulated HUVEC cell proliferation over FGF-induced HUVEC cell proliferation; type: functional, cell-based
Summary of the method: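 HUVECs seeded at 3000/well in DMEM with 10% FBS, 22 h, then preincubated 2 h with compound serial dilutions. Stimulated with 50 ng/mL VEGF or 20 ng/mL bFGF for 72 h at 37 °C, 5% CO₂. Cells washed, frozen, then quantified with CyQuant dye. IC50s from four-parameter logistic fit; ratio of FGF over VEGF IC50.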

[7] = Oral bioavailability in Sprague-Dawley rat at 3 mg/kg, po; type: ADME, organism-based; details: in vivo
Summary of the method: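 Male Sprague-Dawley rats given 3 mg/kg by oral gavage as an Ora-Plus suspension adjusted to pH 2.0-2.2 with methanesulfonic acid. Serial jugular-vein blood was taken into heparinized tubes over 12-24 h. Noncompartmental analysis.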

T1 sequence (P35968 whole entry): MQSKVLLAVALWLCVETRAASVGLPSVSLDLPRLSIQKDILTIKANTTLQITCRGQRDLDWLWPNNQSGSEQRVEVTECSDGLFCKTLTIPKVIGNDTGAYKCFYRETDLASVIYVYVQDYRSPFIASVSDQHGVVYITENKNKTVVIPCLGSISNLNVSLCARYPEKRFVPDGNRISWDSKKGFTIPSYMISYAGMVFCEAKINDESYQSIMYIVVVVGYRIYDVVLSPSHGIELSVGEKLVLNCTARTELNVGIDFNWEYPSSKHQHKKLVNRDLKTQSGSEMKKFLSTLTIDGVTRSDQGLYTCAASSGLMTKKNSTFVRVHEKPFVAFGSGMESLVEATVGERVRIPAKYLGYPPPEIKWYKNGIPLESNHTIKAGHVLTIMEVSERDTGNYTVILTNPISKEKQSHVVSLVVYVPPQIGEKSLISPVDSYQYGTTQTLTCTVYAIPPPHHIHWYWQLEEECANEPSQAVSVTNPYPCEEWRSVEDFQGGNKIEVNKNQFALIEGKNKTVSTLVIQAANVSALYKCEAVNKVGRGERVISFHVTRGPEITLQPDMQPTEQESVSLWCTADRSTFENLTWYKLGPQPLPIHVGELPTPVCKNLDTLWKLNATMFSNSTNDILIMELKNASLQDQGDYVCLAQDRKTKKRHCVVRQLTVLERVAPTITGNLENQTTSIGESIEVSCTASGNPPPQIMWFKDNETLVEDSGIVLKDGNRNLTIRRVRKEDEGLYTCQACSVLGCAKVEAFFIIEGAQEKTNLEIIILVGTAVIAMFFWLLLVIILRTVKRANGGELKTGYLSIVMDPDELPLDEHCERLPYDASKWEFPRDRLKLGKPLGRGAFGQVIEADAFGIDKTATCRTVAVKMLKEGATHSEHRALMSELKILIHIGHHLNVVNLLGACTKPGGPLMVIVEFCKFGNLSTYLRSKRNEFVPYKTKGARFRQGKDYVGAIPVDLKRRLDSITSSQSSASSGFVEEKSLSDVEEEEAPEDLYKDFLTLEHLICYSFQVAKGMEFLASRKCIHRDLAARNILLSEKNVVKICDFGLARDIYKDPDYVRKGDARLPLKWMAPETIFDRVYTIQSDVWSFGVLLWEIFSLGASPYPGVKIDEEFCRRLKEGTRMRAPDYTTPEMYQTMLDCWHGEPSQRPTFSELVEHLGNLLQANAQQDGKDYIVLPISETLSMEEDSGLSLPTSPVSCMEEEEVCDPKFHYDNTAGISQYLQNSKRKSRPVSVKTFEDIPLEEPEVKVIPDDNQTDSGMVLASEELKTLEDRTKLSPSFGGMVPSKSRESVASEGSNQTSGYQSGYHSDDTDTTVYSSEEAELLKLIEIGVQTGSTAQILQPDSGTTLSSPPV

SMILES | Ki [1] [nM] | other results
CN1CCN(Cc2cc(Nc3nc4cc(Oc5ccnc6ccccc56)ccc4o3)ccc2Cl)CC1 | 3.6 | –
CNC(=O)c1cc(Oc2cc(Cl)c3oc(Nc4ccc(Cl)c(CN5CCN(C)CC5)c4)nc3c2)ccn1 | 10 | –
CN1CCN(Cc2cc(Nc3nc4cc(Oc5ccnc6ccccc56)cc(Cl)c4o3)ccc2Cl)CC1 | 2 | –
COc1cc2ncnc(Oc3ccc4oc(Nc5ccc(Cl)c(OC[C@@H]6CCCN6C)c5)nc4c3)c2cc1OC | 0.5 | bioavailability [2]: 60%; half-life [3]: 6.14 h; Ratio IC50 [6]: 10; clearance [4]: 0.89 L/h/kg; Vd [5]: 6.88 L/kg
CN1CCN(Cc2cc(Nc3nc4cc(Oc5ccnc6ccccc56)ccc4[nH]3)ccc2Cl)CC1 | 2 | –
CNC(=O)c1cc(Oc2ccc3oc(Nc4ccc(Cl)c(OCCN(C)C)c4)nc3c2)ccn1 | 4 | –
CNc1nccc(Oc2ccc3oc(Nc4ccc(Cl)c(CN5CCN(C)CC5)c4)nc3c2)n1 | 25 | –
CN1CCN(Cc2cc(Nc3nc4cc(Oc5ccnc6[nH]ccc56)ccc4o3)ccc2Cl)CC1 | 2 | –
CNc1cc(Oc2ccc3oc(Nc4ccc(Cl)c(CN5CCN(C)CC5)c4)nc3c2)ncn1 | 20 | –
COc1cc2nccc(Oc3ccc4oc(Nc5ccc(Cl)c(CN6CCN(C)CC6)c5)nc4c3)c2cc1OC | 0.5 | bioavailability [2]: 67%; half-life [3]: 5.53 h; Ratio IC50 [6]: 10; clearance [4]: 1.63 L/h/kg; Vd [5]: 12.1 L/kg
CN1CCN(Cc2cc(Nc3nc4ccc(Oc5ncnc6[nH]ccc56)cc4[nH]3)ccc2Cl)CC1 | 17 | –
CSc1nccc(Oc2ccc3[nH]c(Nc4ccc(Cl)c(CN5CCN(C)CC5)c4)nc3c2)n1 | 128 | –
CNC(=O)c1cc(Oc2ccc3oc(Nc4ccc(Cl)c(OC[C@@H]5CCCN5C)c4)nc3c2)ccn1 | – | bioavailability [7]: 40%; half-life [3]: 1.8 h; clearance [4]: 3.4 L/h/kg; Vd [5]: 8.4 L/kg
COc1cc2nccc(Oc3ccc4[nH]c(Nc5ccc(Cl)c(CN6CCN(C)CC6)c5)nc4c3)c2cc1OC | 0.2 | –
CN1CCN(Cc2cc(Nc3nc4ccc(Oc5ccnc6[nH]ccc56)cc4[nH]3)ccc2Cl)CC1 | 3 | –
COc1cc2nccc(Oc3ccc4oc(Nc5ccc(Cl)c(OC[C@@H]6CCCN6C)c5)nc4c3)c2cc1OC | 0.5 | –
CN1CCCC1COc1cc(Nc2nc3cc(Oc4ccnc5[nH]ccc45)ccc3o2)ccc1Cl (single isomer, unassigned) | 1.6 | bioavailability [2]: 17%; half-life [3]: 2.87 h; clearance [4]: 1.24 L/h/kg; Vd [5]: 5.02 L/kg

Second part, led by results:

Ki [1] [nM] | SMILES | other results
3 | CNC(=O)c1cc(Oc2ccc3oc(Nc4ccc(Cl)c(OCC5CCNCC5)c4)nc3c2)ccn1 | –
12 | CNC(=O)c1cc(Oc2ccc3oc(Nc4ccc(Cl)cc4)nc3c2)ccn1 | –
3 | CNC(=O)c1cc(Oc2cc(F)c3oc(Nc4ccc(Cl)c(OC[C@@H]5CCCN5C)c4)nc3c2)ccn1 | –
3 | CNC(=O)c1cc(Oc2ccc3[nH]c(Nc4ccc(C(F)(F)F)c(OCCN(C)C)c4)nc3c2)ccn1 | –
3 | CN1CCC[C@H]1COc1cc(Nc2nc3cc(Oc4ccnc(C(N)=O)c4)ccc3o2)ccc1Cl | –
1 | CN1CCC[C@@H]1COc1cc(Nc2nc3cc(Oc4ccnc5ccccc45)ccc3[nH]2)ccc1C(F)(F)F | bioavailability [2]: 24%; half-life [3]: 4.8 h; clearance [4]: 1 L/h/kg; Vd [5]: 5.8 L/kg
40 | CNc1nccc(Oc2ccc3[nH]c(Nc4ccc(Cl)c(CN5CCN(C)CC5)c4)nc3c2)n1 | –
287 | CNC(=O)c1cc(Oc2ccc3[nH]c(Nc4cc(OCCN5CCCC5)cc(C(F)(F)F)c4)nc3c2)ccn1 | –
2 | CNC(=O)c1cc(Oc2ccc3[nH]c(Nc4ccc(C(F)(F)F)c(OC[C@H]5CCCN5C)c4)nc3c2)ccn1 | –
48 | FC(F)(F)c1cc(Nc2nc3ccc(Oc4ccnc5[nH]ccc45)cc3[nH]2)ccc1Cl | –
10 | CNC(=O)c1cc(Oc2ccc3c(c2)nc(Nc2ccc(Cl)c(CN4CCN(C)CC4)c2)n3C)ccn1 | –
8 | COc1cc2ncnc(Oc3ccc4[nH]c(Nc5ccc(Cl)cc5)nc4c3)c2cc1OC | –
4 | CNC(=O)c1cc(Oc2ccc3oc(Nc4ccc(Cl)c(CN5CCOCC5)c4)nc3c2)ccn1 | –
5 | CCN(CC)CCOc1cc(Nc2nc3cc(Oc4ccnc(C(=O)NC)c4)ccc3o2)ccc1Cl | –
3.9 | CNC(=O)c1cc(Oc2ccc3[nH]c(Nc4ccc(Cl)c(CN5CCN(C)CC5)c4)nc3c2)ccn1 | –
4 | CNC(=O)c1cc(Oc2ccc3oc(Nc4ccc(Cl)c(CN5CCN(C)CC5)c4)nc3c2)ccn1 | –
160 | FC(F)(F)c1cc(Nc2nc3cc(Oc4ccncc4)ccc3[nH]2)ccc1Cl | –
9 | CNC(=O)c1cc(Oc2ccc3[nH]c(Nc4ccc(C(F)(F)C(F)(F)F)c(OC[C@H]5CCCN5C)c4)nc3c2)ccn1 | –
